MsrA inh = inhibitors of bovine MsrA | purified bovine MsrA, absorbance read-out | inhibition, % at 15.5 µM | 360,000 tested, 0.75% active | AID 651718; in the data active = inhibition above about 4.5%;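 also: 0% = vehicle wells with enzyme and 100% = reference inhibitor wells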
MC4R antag cAMP = human MC4R antagonism in cAMP assay; P32245; MC4R-expressing cells, MTII-stimulated cAMP, LANCE TR-FRET; inhibition, % at 6.5 µM; 360,000 tested, 0.48% active;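 active = inhibition above its plate's cutoff, the mean of tested wells on that plate plus 3 SD, cut at about 29% in these data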;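 also: 0% = Melanotan II alone and 100% = Melanotan II plus saturating MCL0020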
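Material: human MC4R-expressing U2OS cells. Probe or stimulus: Melanotan II challenge. Dosing: 6.5 µM single dose. Times: 30-min compound, 1-h challenge, 1-h detection, room temperature. Technique: TR-FRET with Eu-cAMP and labeled anti-cAMP, 671 nm. Replication: singlicate.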
MC4R ag barr = human MC4R agonism via beta-arrestin; activation, % at 8.9 µM; 360,000 tested, 0.98% active; AID 540308; U2OS MC4R beta-arrestin complementation, luminescence; percent of melanotan II response, DMSO zero;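 active = activation above a per-plate cutoff, the mean activation of sample wells on that plate plus 3 SD, cut at about 8% in these data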
bovine MsrA act = activators of bovine methionine sulfoxide reductase A | purified bovine MsrA, absorbance read-out | activation, % at 10.6 µM | 360,000 tested, 0.3% active | AID 602163; in the data active = activation above about 7.5%;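 also: 0% = vehicle and 100% = reference activator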
MC4R barr conf = human MC4R beta-arrestin agonism confirmation; shares compounds with MC4R ag barr; U2OS MC4R beta-arrestin recruitment, luminescence; scaled DMSO 0%, Melanotan II 100%; activation, % at 8.9 µM; 2,400 tested, 31% active; AID 602192;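 active = mean activation across replicates above the hit cutoff set in the earlier primary screen, cut at about 8% in these data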
MOR DOR agonist = activates mu-delta opioid heterodimer, MC4R agonist counter-screen; shares compounds with MC4R ag barr; U2OS PathHunter beta-arrestin, beta-gal luminescence; percent of deltorphin B response, DMSO zero; activation, % at 9.2 µM; 2,400 tested, 5.8% active; AID 602194;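 active = mean activation across replicates exceeds the hit threshold derived in the earlier primary screen, cut at about 18% in these data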;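 also: 100% = deltorphin B at 0.9 µM final and 0% = DMSO alone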
Target sequence (P35372 whole entry, looked up): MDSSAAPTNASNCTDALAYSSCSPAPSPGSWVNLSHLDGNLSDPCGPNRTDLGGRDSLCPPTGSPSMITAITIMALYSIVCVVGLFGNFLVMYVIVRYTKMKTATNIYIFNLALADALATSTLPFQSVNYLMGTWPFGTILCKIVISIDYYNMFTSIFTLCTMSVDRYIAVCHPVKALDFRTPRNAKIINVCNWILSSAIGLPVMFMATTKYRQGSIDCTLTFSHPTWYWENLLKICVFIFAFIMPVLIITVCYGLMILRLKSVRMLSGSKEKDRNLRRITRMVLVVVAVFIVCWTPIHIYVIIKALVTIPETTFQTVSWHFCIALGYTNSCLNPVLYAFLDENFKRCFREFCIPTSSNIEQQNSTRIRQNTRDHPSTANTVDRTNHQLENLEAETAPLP
Target sequence (P41143 whole entry, looked up): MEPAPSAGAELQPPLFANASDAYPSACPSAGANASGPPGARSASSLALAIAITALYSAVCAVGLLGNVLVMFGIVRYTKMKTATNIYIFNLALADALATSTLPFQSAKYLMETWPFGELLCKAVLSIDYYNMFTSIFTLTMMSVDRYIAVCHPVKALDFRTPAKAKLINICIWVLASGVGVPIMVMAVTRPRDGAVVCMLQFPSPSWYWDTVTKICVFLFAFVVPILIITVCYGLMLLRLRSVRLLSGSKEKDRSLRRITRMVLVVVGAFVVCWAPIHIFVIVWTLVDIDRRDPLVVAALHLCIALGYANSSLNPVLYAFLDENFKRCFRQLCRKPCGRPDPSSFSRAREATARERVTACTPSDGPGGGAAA
Active calls of the source: *; / = no result given. An excerpt weighted towards active compounds, which were near 2.3% of everything screened.

SMILES | MsrA inh | MC4R antag cAMP | MC4R ag barr | bovine MsrA act | MC4R barr conf | MOR DOR agonist
CCNC(=O)Nc1nc2ccccc2s1 | 0 | -1 | -4 | -1 | / | /
Cc1ccc(-n2nc3c(N4CCC(C(=O)NCCc5cccs5)CC4)nnc(C)c3c2C)cc1 | -1 | 7 | 15* | -1 | 12* | 3
COc1ccc(-c2ccc(/C=C3/C(=N)N4C=CSC4=NC3=O)o2)c([N+](=O)[O-])c1 | 0 | -3 | 20* | 5 | 3 | 2
CN1CCN(c2ccc(NC(=O)c3sc4ccccc4c3Cl)cc2)CC1 | -1 | 6 | -3 | -3 | / | /
COc1ccccc1N=Nc1c(C)noc1C | 0 | -13 | -3 | -5 | / | /
COc1cccc(NC(=O)COC(=O)Cn2c(C)csc2=O)c1 | 0 | 2 | -1 | -3 | / | /
Cc1nn(Cc2ccccc2Cl)c(C)c1NC(=O)c1ccn(C)n1 | 1 | -1 | 3 | -11 | / | /
CCOc1cc(C(=S)N2CCOCC2)ccc1OC(=O)c1cccc(C)c1 | 2 | 9 | -1 | -1 | / | /
COc1ccc(NC(=O)CC(c2ccc(F)cc2)c2ccc(OC(C)C)cc2)cc1 (stereo unspecified) | 0 | 9 | 15* | 1 | 7 | 3
COc1ccccc1/C=C1/C(=O)N(c2ccccc2)N=C1C | 0 | 3 | -2 | -2 | / | /
Cc1[nH]nc2c1C(c1c[nH]c3ccccc13)C(C#N)=C(N)O2 (stereo unspecified) | 1 | 16 | 0 | -2 | / | /
Cc1ccc(O)c(-c2cc(-c3cccc(F)c3)n[nH]2)c1 | 0 | -8 | 10* | 0 | 5 | 7
O=S(=O)(CCSc1nc2ccccc2o1)Cc1ccccc1 | 1 | 5 | 2 | -1 | / | /
COc1ccc(CC(=O)n2nc(-c3ccccc3)nc2NCc2ccco2)cc1 | -1 | 9 | 0 | -1 | / | /
O=C(N/N=C/C=C/c1ccccc1)c1cccc(Br)c1 | 4 | -17 | -1 | -1 | / | /
CN(CC(=O)Nc1ccccc1Cl)C(=O)c1ccc(Cl)c(S(=O)(=O)N2CCCCCC2)c1 | 0 | 22 | -2 | -2 | / | /
O=C(O)c1cc(C2CC2)nn1-c1ccccc1 | -1 | 9 | -4 | 0 | / | /
O=C(O)c1ccc([N+](=O)[O-])c2c1C(=O)c1ccccc1C2=O | 3 | -2 | -1 | -3 | / | /
CCOC(=O)c1cccc(Nc2nc(-c3cccnc3)nc3ccccc23)c1 | 2 | 5 | 12* | -1 | 6 | 7
Oc1ccccc1-c1nc(NCc2ccccc2)c2ccccc2n1 | -1 | 2 | 12* | -6 | 8 | 5
Cc1sc2nc(C)n(/N=C/c3ccccc3O)c(=O)c2c1C | 0 | 5 | 13* | -8 | 3 | 3
COc1ccc(S(=O)(=O)N2CCOCC2)cc1NC(=O)CSc1ccccc1 | 0 | 7 | -3 | 3 | / | /
CCC1CN(C(=O)Nc2ccc(C)cc2)c2cc(C)ccc2O1 (stereo unspecified) | 0 | 23 | 11* | 1 | -2 | 4
CC1CCN(C(=O)COC(=O)c2ccc(=O)n(Cc3ccccc3)n2)CC1 | 0 | -4 | -1 | -1 | / | /
Cc1cc(N2CCN(C(=O)c3ccco3)CC2)n2nc(-c3cccc(Cl)c3)cc2n1 | 1 | -7 | 26* | -10 | 31* | 7
SMILES | MsrA inh | MC4R antag cAMP | MC4R ag barr | bovine MsrA act | MC4R barr conf | MOR DOR agonist
COCCNC(=S)N/N=C/c1ccc(-c2ccc([N+](=O)[O-])cc2)o1 | 0 | -5 | 11* | -6 | 0 | 6
COc1ccc(OCC(=O)Nc2cccc(-c3nc4ccccc4o3)c2)cc1 | 2 | 8 | 19* | -3 | 5 | 4
COc1ccc(C(=O)Nc2ccccc2-c2nnn(CC(=O)NCc3ccco3)n2)cc1 | 0 | 12 | 11* | -2 | 10* | 8
CCOc1ccc(-c2cc(C(=O)Nc3cccc(C(F)(F)F)c3)[nH]n2)c(C)c1 | 0 | 4 | 11* | -2 | 6 | 5
COc1ccc2oc(=O)c(C(=O)NCc3ccc4c(c3)OCO4)cc2c1 | 1 | 10 | -1 | -3 | / | /
Cc1ccccc1OCC(=O)NC(=S)Nc1cccc2cc(O)ccc12 | -2 | 6 | 16* | -1 | 23* | 9
OC1(C#Cc2c(-c3ccsc3)oc3ccc(N4CCOCC4)cc23)CCCCC1 | 2 | 19 | 13* | 0 | 8 | 5
O=c1[nH]nc(Cc2ccc(-c3cccc(Cl)c3)o2)c2ccccc12 | -1 | -18 | 14* | 3 | 7 | 6
CCCCOc1ccc(C(=O)Nc2ccc(SC(F)F)cc2)cc1OC | -2 | 8 | 9.9* | -7 | 16* | 7
CN(C)c1cccc(NC(=O)c2ccco2)c1 | 0 | 1 | -2 | -7 | / | /
COc1cccc(NC(=O)CN(C)C(=O)c2cn(-c3ccccc3)nc2-c2cccs2)c1 | 0 | 2 | -3 | -3 | / | /
Cc1ccccc1-c1nnc(NC(=O)CSc2nc3ccccc3s2)s1 | 1 | 0 | 16* | -4 | 10* | 4
CC1C(c2ccccc2)=[N+]([O-])C2(CCCCC2)N1O (stereo unspecified) | 1 | 3 | -1 | -11 | / | /
Cc1ccc(S(=O)(=O)NCCNc2ccc(Br)c(C)c2)cc1 | 1 | 2 | 18* | 2 | 4 | 7
O=C(N/N=C/c1ccccc1)c1ccc(-c2ccccc2)cc1 | -1 | -2 | 3 | -3 | / | /
CC(C)(C)NC(=O)COC(=O)C1c2ccccc2Oc2ccccc21 | 0 | 7 | -2 | -1 | / | /
O=C(Nc1ccc(F)cc1)c1sc2cc(C(F)(F)F)cnc2c1-c1cccs1 | 0 | 1 | 11* | -3 | 6 | 6
Cc1cc(N2CCOCC2)nc2ccccc12 | 2 | 1 | 1 | -2 | / | /
CCOP(C)(=O)C1(C(=O)OCc2ccccc2)CC1 (stereo unspecified) | 1 | 5 | 1 | -10 | / | /
Cn1c2ccccc2c2cnn(CC(=O)Nc3cccc(F)c3)c(=O)c21 | 0 | 8 | 9.7* | -2 | 1 | 3
O=C(COC(=O)c1ccccc1Nc1ccccc1)NCc1ccccc1 | 2 | -4 | 25* | -9 | 0 | 7
COc1ccc(-c2cnc3c(NC=O)cc(-c4ccccc4OC)cn23)cc1OC | -1 | -60 | 5 | -1 | / | /
C=C1C2(C(=O)Nc3ccc(SC(F)F)cc3)CCC(C2)C1(C)C (stereo unspecified) | -1 | -4 | 17* | -9 | 0 | 6
CCCOc1ccc(/C=C2\SC(=S)N(CC3CCCO3)C2=O)cc1 (stereo unspecified) | 0 | -6 | -1 | -1 | / | /
